Rtt109 Vps75: blocks Candida albicans Rtt109/Vps75 acetyltransferase activity; Q5AAJ8; purified Rtt109/Vps75, ThioGlo CoA-SH fluorescence, 4 h; inhibition, % at 34.9 µM; hit rate 0.16% among 330,000; AID 540336;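 active = inhibition of at least 50% in every replicate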
GASC-1 inh: blocks human GASC-1 demethylase activity; Q9H3R0; GST-JMJD2C(1-420) H3K9me3 demethylation, DELFIA europium; hit rate 0.069% among 330,000; inhibition, % at 2.35 µM;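 active = more than half of a compound's replicate wells show inhibition beyond 50%, single wells judged on their own value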;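 also: signal counts dimethyl H3K9 product captured on neutravidin plate; 0% = median of DMSO wells and 100% = 0.3 times that DMSO median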
Target sequence (Q9H3R0 1-420 limits assumed): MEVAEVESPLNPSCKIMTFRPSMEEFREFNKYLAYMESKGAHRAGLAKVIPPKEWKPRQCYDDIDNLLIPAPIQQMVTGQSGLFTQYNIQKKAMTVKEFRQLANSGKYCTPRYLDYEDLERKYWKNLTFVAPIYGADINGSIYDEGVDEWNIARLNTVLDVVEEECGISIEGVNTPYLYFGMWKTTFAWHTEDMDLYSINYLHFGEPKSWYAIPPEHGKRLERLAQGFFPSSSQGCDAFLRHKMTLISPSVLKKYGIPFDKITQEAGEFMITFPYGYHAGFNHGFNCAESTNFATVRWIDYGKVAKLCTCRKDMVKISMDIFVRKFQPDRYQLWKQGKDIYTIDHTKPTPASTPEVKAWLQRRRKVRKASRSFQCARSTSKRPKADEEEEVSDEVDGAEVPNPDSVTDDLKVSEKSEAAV
NR3A LBD binder: NR3A (human) ligand-binding domain modulation. hit rate 2.5% among 340,000. NR3A LBD differential scanning fluorimetry, Tm shift; 0% = protein alone, 100% = glycine-bound protein. Tm shift relative to glycine control, % at 25 µM;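 active = melting temperature shift of at least 10% of the positive control shift, at one fixed dose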
T cell HTS: T cell immune modulation candidate; 2C CD8+ T cell-vesicle binding, flow cytometry; stronger effect = lower value; response (vesicle binding), % at 7 µM; hit rate 0.068% among 330,000; AID 2052;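 active = response, share of CD8 T cells binding vesicles, and their 90th percentile fluorescence all below set limits, cut at about 80% in these data, passing the limit was not always enough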;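 also: values below 100% mean blocked vesicle binding to the CD8+ T cells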
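System: murine 2C transgenic CD8+ T lymphocytes; also added: QL9-loaded Drosophila micro-vesicles; times: binding 1.5 h at 37 °C; measured by: flow cytometry, PE anti-B7-1 (FL2) versus Alexa647 anti-CD8 (FL8), PFA-fixed; control set: Peptide-free naked vesicles (low) and QL9 vesicles with 0.7% DMSO vehicle (high)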
* hit, by the source's call; i = inactive; nt = no result given. A selection: hits, their analogues and other compounds. The true share with any hit is near 2.8%.

SMILES | Rtt109 Vps75 | GASC-1 inh | NR3A LBD binder | T cell HTS
CCCCOc1ccc(-c2cc(C(=O)NNC(=S)NCC)c3ccccc3n2)cc1 | 7.3 | -1.6 | 17.4* | 319.4
CCCCCCCOC(=O)c1nc(Cl)c(Cl)c(N)c1Cl | 0.2 | -1.0 | 1.8 | 81.9
O=C(CNC(=O)c1cc(=O)[nH]c2ccc(S(=O)(=O)N3CCOCC3)cc12)Nc1ccc(F)c(F)c1 | -9.7 | nt | 2.8 | nt
CC(=O)Nc1ccc(NC(=O)CSc2ccc3nnc(-c4ccccn4)n3n2)cc1 | -6.5 | -1.5 | -22.5 | 323.8
COc1ccc(C(=O)CNc2ccc3ccccc3c2)cc1 | -0.2 | 9.5 | -0.8 | nt
O=C(Nc1nnc(Cc2ccccc2)s1)c1cccs1 | -4.5 | -1.4 | -1.0 | 188.9
O=C(Nc1cccc(S(=O)(=O)Nc2ccc(Cl)cc2)c1)c1ccc(Cl)nc1 | 13.6 | 13.1 | 21.2* | 209.1
COc1cccc(/C=N/Nc2snc(SC)c2C#N)c1O | 2.5 | 4.5 | 30.0* | 258.9
COc1ccc(Nc2ncnc3ccccc23)cc1 | 9.6 | 1.8 | -7.0 | 412.0
CC(/C=N/NC(=O)c1cc(-c2cccn2C)n[nH]1)=C\c1ccccc1 | 11.9 | 1.6 | 3.3 | 638.5
O=C(Nc1ccc(Nc2ccccc2)cc1)c1ccccc1 | nt | 24.5 | 13.5* | 410.8
Cc1nc2ccc(NC(=O)COc3ccccc3C)cc2s1 | 1.5 | 64.8* | 31.5* | 306.5
Cc1ccc(F)cc1NC(=O)/C=C/c1ccc(S(=O)(=O)N2CCOCC2)cc1 | -1.2 | nt | 15.2* | 363.0
CCCCCCCCCCOC(=O)Cn1c(COc2ccccc2)[n+](C)c2ccccc21 | -5.0 | -2.6 | -0.9 | 303.8
O=C(Nc1ccc(-c2nc3ccccc3o2)cc1)c1ccc2c(c1)OCO2 | -2.2 | -9.3 | 24.7* | 625.7
Cc1ccc(N2CCN(S(=O)(=O)c3ccc4c(c3)NC(=O)C(C)C(=O)N4)CC2C)cc1 (stereo unspecified) | 2.5 | -2.9 | 1.7 | 571.7
COc1ccc(N(CC(=O)Nc2cccnc2)S(=O)(=O)c2ccc(C)cc2)cc1Cl | 20.0 | -4.6 | -5.0 | 323.8
CNC(=O)Nc1cccc(C(F)(F)F)c1 | -4.1 | 1.6 | 1.2 | 171.1
N/C(=N\S(=O)(=O)c1cc(C(F)(F)F)cc(C(F)(F)F)c1)c1ccc(Cl)cc1 | 5.6 | 1.7 | 18.6* | 321.3
COc1cccc(/C=N/NC(=O)c2[nH]nc3c2CCc2ccccc2-3)c1 | nt | 4.3 | 25.7* | 414.8
COc1ccc(/C=N/NC(=O)c2cc3cc(OC)c(OC)cc3[nH]2)cc1 | -9.6 | -11.4 | 3.6 | 206.0
NC(=O)c1ccc[n+](CC(=O)Nc2ccccc2C(=O)O)c1 | -4.8 | -7.5 | -2.2 | 882.1
O=C(CCCc1ccccc1)Nc1ccc(Br)cc1F | 4.8 | 4.6 | -1.8 | 288.2
O=C(NC(Cc1c[nH]c2ccccc12)C(=O)O)c1cccs1 (stereo unspecified) | -2.6 | -17.8 | -5.5 | 452.1
O=C(CSc1nnc(CNC(=O)c2ccc(F)cc2)o1)NCc1ccc(F)cc1 | -4.6 | -0.5 | -3.8 | 243.4
SMILES | Rtt109 Vps75 | GASC-1 inh | NR3A LBD binder | T cell HTS
O=C(CN1c2ccccc2Sc2ccccc21)N/N=C/c1ccc(Cl)cc1 | -6.5 | -0.6 | 11.1* | 105.8
COc1ccc(C(=O)Nc2ccc(OC)c([N+](=O)[O-])c2)cc1Br | 4.3 | -1.0 | 30.4* | 223.7
O=C(O)c1cc(O)c2c(c1)[C@H]([C@H]1c3cc(C(=O)O)cc(O)c3C(=O)c3c(O[C@@H]4O[C@H](CO)[C@@H](O)[C@H](O)[C@H]4O)cccc31)c1cccc(OC3O[C@H](CO)[C@@H](O)[C@H](O)[C@H]3O)c1C2=O (stereo partly specified) | 16.8 | -28.3 | 25.6* | 849.3
Cc1ccc2nc(N/N=C/c3ccccc3F)nc(-c3ccccc3)c2c1 | -2.8 | 2.4 | 12.6* | 204.9
Cc1cccc(NC(=O)c2ccc(F)c(S(=O)(=O)NCc3ccco3)c2)c1 | 16.9 | 6.5 | -2.8 | 102.0
Cc1noc(C)c1COC(=O)c1ccc(F)c(S(=O)(=O)N2CCOCC2)c1 | 2.4 | nt | 3.7 | 305.5
O=C(COC(=O)C12CC3CC(CC(O)(C3)C1)C2)Nc1ccc(Br)cc1F | -11.5 | 8.6 | -0.2 | 753.1
Cn1c(=O)c(Nc2ccc(O)cc2)c2c3c(cccc31)C(=O)c1ccccc1-2 | 0.8 | 59.6* | -18.7 | 64.7
COc1ccc(Cl)cc1C(=O)Nn1c(-c2cccs2)nc2ccccc2c1=O | 3.1 | -4.5 | -2.1 | 235.9
COc1cccc(/C=N/n2nnnc2N)c1OCC#N | -6.2 | -0.9 | 13.3* | 454.5
O=c1cc(-c2ccc(O)cc2)oc2c([C@@H]3O[C@H](CO)[C@@H](O)[C@H](O)[C@H]3O)c(O)c([C@@H]3O[C@H](CO)[C@@H](O)[C@H](O)[C@H]3O)c(O)c12 | -16.9 | 0.5 | -1.8 | 341.9
Cn1c(Cn2c(=O)sc3ccccc32)nnc1SCC(=O)NC1CCCC1 | 1.1 | 4.7 | -1.6 | 64.5
CCCCCCOc1ccc(N2C(=O)CC(S/C(N)=N/N=C(\C)c3cccs3)C2=O)cc1 (stereo unspecified) | 1.4 | 5.1 | 8.5 | 416.8
NC(=O)c1c(NC(=O)c2cccnc2Cl)sc2c1CCCC2 | 11.4 | 1.4 | -3.5 | 0.0*
O=C(N/N=C/c1c[nH]c2ccccc12)c1ccncc1 | 8.8 | -34.1 | 6.5 | 221.8
CN(C)CCNC=C(C(=O)Nc1ccc(Cl)cc1Cl)C(=O)Nc1ccc(Cl)cc1Cl | 0.9 | -12.3 | 12.9* | 175.1
COc1ccc(-c2cn[nH]c2-c2ccc(OCc3ccc([N+](=O)[O-])cc3)cc2O)cc1OC | 8.1 | 62.4 | 15.3* | 244.6
CCCc1nc2oc3cc(OC)ccc3c(=O)c2c(=O)n1Cc1ccco1 | 16.2 | 5.4 | 3.4 | 572.4
COc1ccc(/C=C(\NC(=O)c2ccccc2)C(=O)N2CCC(C)CC2)cc1 | 7.4 | nt | -7.3 | nt
COc1ccc(OC)c(/C=N/NC(=O)c2[nH]nc3c2CCc2ccccc2-3)c1 | 21.8 | 6.6 | 9.8 | 232.9
COc1ccc(C(NC(=O)/C=C/c2ccco2)c2ccc(OC)c(OC)c2)cc1 (stereo unspecified) | 3.1 | -20.8 | -12.9 | i
COc1ccc(NC(=O)CCCn2nc(C)c3c(C)n(-c4ccccc4)nc3c2=O)cc1OC | 0.0 | -19.3 | -0.7 | 376.9
COc1ccc(Nc2nc(-c3cccc([N+](=O)[O-])c3)nc3ccccc23)cc1 | 7.8 | -6.6 | 46.2* | 167.5
COc1cc(C2NC(=O)C(C#N)=C(S)N2c2ccccc2)ccc1OC(C)C (stereo unspecified) | 121.6* | 20.1 | 1.0 | 273.6
Nc1nnc(SCCOc2cccc(Br)c2)s1 | 1.5 | -0.9 | 12.7* | 226.7
N#C/C(=C\c1cccs1)c1nc2ccccc2[nH]1 | -18.9 | -8.0 | 22.1* | 321.3
Cc1ccc(NC(=O)C(C)c2ccc([N+](=O)[O-])cc2)cc1Cl (stereo unspecified) | 0.1 | 2.1 | 11.8* | 155.3
O=C(Nc1cccc(C(F)(F)F)c1)c1ccccc1NC(=O)C1CCCCC1 | 0.6 | -1.5 | 10.5* | 239.5

Assay outcomes (PubChem)
